Source: PubChem
APJ antag: blocks the human apelin receptor APJ. CHO-K1 APJ beta-arrestin complementation, luminescence. inhibition, % at 20 µM. actives 0.32% (n = 330,000). AID 2521;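 active means inhibition above about 40% at 20 µM, limit read from the data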;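 further: cells challenged with 10 nM apelin-13 agonist together with compound; plate controls were apelin-13 plus DMSO wells for no effect and DMSO wells lacking apelin-13 for full effect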
EBI2 block: blocks human EBI2 receptor beta-arrestin signaling | AID 651636 | EBI2 beta-arrestin recruitment, luminescence, 7a,25-OHC stimulated | P32249 | inhibition, % at 5 µM | actives 0.81% (n = 360,000); in the data active means inhibition above about 38%;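 further: enzyme fragment complementation signal reports receptor beta-arrestin coupling in cells; 0% = agonist plus DMSO wells and 100% = wells without agonist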
Target sequence (P32249 whole entry, looked up, the tested form may be a part): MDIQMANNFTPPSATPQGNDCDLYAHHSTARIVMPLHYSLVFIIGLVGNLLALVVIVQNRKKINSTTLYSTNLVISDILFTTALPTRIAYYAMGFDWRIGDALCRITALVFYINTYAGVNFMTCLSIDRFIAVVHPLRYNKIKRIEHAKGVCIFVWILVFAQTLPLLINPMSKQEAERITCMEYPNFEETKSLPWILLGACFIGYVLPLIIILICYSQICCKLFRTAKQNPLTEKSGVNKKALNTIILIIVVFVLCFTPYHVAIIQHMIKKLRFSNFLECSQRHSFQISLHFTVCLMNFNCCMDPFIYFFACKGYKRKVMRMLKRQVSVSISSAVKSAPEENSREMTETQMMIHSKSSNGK
APJ ag: APJ receptor agonism. activation, % at 20 µM. CHO-K1 APJ PathHunter beta-arrestin, luminescence; 0% DMSO wells, 100% apelin. actives 0.11% (n = 330,000). AID 2520;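 active means activation more than six SD over the plate average, tested at 20 µM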;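 further: 0% = DMSO alone and 100% = apelin-13 at 10 nM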
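assay system = CHO-K1 APJ beta-arrestin complementation cell line | input = cell density 1000 per well | dosing = compound 20 µM once, DMSO 1% | timing = compound 90 min 25 °C, reagent 1 h | measured by = luminescence from split beta-galactosidase complementation, Galacton Star/Emerald II substrate | read-out basis = APJ agonist activity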
CCR6 antag: CCR6 (human) receptor antagonism. CHO-K1 CCR6 PathHunter beta-arrestin, luminescence, CCL20-stimulated. inhibition, % at 20 µM. P51684. actives 0.49% (n = 340,000);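 active means compounds whose inhibition of the agonist-driven luminescence signal at 20 µM reaches about 50%, limit read from the data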;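 further: cells stimulated with CCL20 at 14 nM final; plate controls were DMSO with CCL20 for no effect and DMSO without agonist for full effect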
CXCR6 inh: blocks human CXCR6 beta-arrestin recruitment; O00574; CHO-K1 PathHunter CXCR6 beta-arrestin, luminescence; inhibition, % at 20 µM; actives 0.36% (n = 360,000); in the data active means inhibition above about 34%, passing the limit was not always enough;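 further: antagonist mode with CXCL16 agonist at 10 nM final; 0% = 10 nM CXCL16 with DMSO and 100% = unstimulated wells without agonist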
Target sequence (O00574 whole entry, looked up): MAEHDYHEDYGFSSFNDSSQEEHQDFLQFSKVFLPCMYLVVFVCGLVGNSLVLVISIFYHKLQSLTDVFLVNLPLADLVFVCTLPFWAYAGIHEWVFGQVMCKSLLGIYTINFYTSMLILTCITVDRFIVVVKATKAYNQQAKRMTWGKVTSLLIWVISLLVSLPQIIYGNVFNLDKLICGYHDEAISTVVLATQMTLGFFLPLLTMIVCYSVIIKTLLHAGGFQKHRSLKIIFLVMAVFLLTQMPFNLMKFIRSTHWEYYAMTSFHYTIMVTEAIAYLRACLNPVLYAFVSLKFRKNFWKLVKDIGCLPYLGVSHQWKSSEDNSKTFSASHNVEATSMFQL
EBI2 conf: EBI2 (human) antagonism, single concentration confirmation; shares compounds with EBI2 block; EBI2 beta-arrestin luminescence, 7a,25-OHC antagonism; inhibition, % at 5 µM; actives 29% (n = 2,400); AID 651997;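 active means inhibition of at least 50%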
EBI2 ag: activates EBI2, counter-screen for EBI2 antagonists; shares compounds with EBI2 block; EBI2-expressing cells, agonist mode, luminescence, 60 min; 0% vehicle, 100% 7α,25-dihydroxycholesterol control; activation, % at 5 µM; 2,400 tested, under 10 active; AID 652000;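 active means activation of at least 50%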
bGal cs: inhibits E. coli beta-galactosidase, counter-screen for EBI2 antagonists; shares compounds with EBI2 block; purified beta-galactosidase, luminescent Galacton Star, 15 min; inhibition, % at 5 µM; actives 1% (n = 2,400);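 active means replicate-average signal at least 3 plate SD below neutral wells, shown as high inhibition, flagging enzyme-inhibiting false positives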;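 further: 0% = DMSO wells with enzyme and 100% = wells lacking enzyme; higher means stronger loss of beta-gal luminescence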
* marks the source's active call; other numbers are inactive results; · = no result shown. In the library only some 1.5% were active in any assay of this set; here they are far more common.

SMILES	APJ antag	EBI2 block	APJ ag	CCR6 antag	CXCR6 inh	EBI2 conf	EBI2 ag	bGal cs
O=C(/C=C/c1cccc(Cl)c1)N1CCC(Cc2ccccc2)CC1	-2.3	70.3*	-1.8	19.9	-6.3	50.8*	-0.4	-20.9
COc1ccc2nc(Cl)cc(Cl)c2c1	4.2	1.7	-3.7	-4.7	8.7	·	·	·
CCN(CC(=O)Nc1c(F)cccc1F)C(=O)Cn1[nH]c(=O)c2ccccc2c1=O	19.8	-4.6	-6.8	5.3	-3.9	·	·	·
CCCCOC(=O)C(C#N)c1nc2ccccc2nc1N1CCN(Cc2ccc3c(c2)OCO3)CC1 (stereo not drawn)	8.7	45.9*	-6.5	17.3	25.4	17.7	-2.0	-3.1
COCCCn1c(SCC(=O)O)nc2cc(OC)c(OC)cc2c1=N	-0.3	-5.5	-2.9	8.7	-0.4	·	·	·
CC1CC(C)CN(c2ncc3c(n2)CC(c2ccc(Cl)cc2)CC3=O)C1 (stereo not drawn)	22.1	57.0*	-1.5	22.6	14.8	11.9	-1.1	-16.5
CC1CC(C)CN(c2ncc3c(n2)CC(c2ccccc2Cl)CC3=O)C1 (stereo not drawn)	12.4	39.7	-4.5	22.0	18.2	·	·	·
COc1ccccc1N(CC(=O)N1CCN(Cc2ccccc2)CC1)S(=O)(=O)c1ccccc1	·	1.0	·	·	8.1	·	·	·
Cc1ccc(C)c(NCC(=O)NNC(=S)Nc2ccccc2)c1	3.1	-2.5	-5.1	15.9	-4.7	·	·	·
CC(C)(C)n1nnnc1C(c1cccs1)N(Cc1ccc(Cl)cc1)CC1CCCO1 (stereo not drawn)	4.7	60.4*	-0.5	13.6	1.7	16.0	0.5	6.2
Cc1cc(C(=O)N2CCC(Cc3ccccc3)CC2)ccc1[N+](=O)[O-]	-6.6	63.7*	-3.0	3.7	7.8	43.4	1.3	4.6
Cc1cc(C)nc(/N=C(\N)Nc2ccc(C(C)C)cc2)n1	-10.4	7.1	-0.3	5.6	-5.2	·	·	·
Cc1ccc(S(=O)(=O)N(C)C)cc1NC(=O)COC(=O)c1ccc2ccccc2n1	-2.5	5.5	-0.1	7.9	3.0	·	·	·
CCOC(=O)c1[nH]c(C)c(C(=O)OCCN2C(=O)c3ccccc3C2=O)c1C	1.6	5.4	0.7	3.9	2.6	·	·	·
CC(=O)c1nn(-c2ccc(Cl)cc2)cc1C(=O)c1ccc(C)cc1	14.3	87.7*	0.0	2.3	9.1	51.4*	0.7	9.4
COc1ccccc1N1CC(C(=O)Nc2ccc(S(=O)(=O)N3CCCC3)cc2)CC1=O (stereo not drawn)	2.7	-7.8	-0.6	-3.1	-1.9	·	·	·
COc1ccc(N2CCN(C(=O)c3cc(=O)c4ccc(C)cc4o3)CC2)cc1	9.6	49.7*	-1.6	-5.5	-14.2	49.4	-1.8	-15.7
CC(Oc1ccc(F)cc1)C(=O)Nc1ccc2ccccc2c1 (stereo not drawn)	-7.3	50.0*	-1.3	-1.8	-1.6	30.2	1.0	-6.3
CCS(=O)(=O)N1CCN(c2ccc([N+](=O)[O-])c(NCC3CCCO3)c2)CC1 (stereo not drawn)	10.7	5.8	-3.5	29.1	6.2	·	·	·
Cc1ccc(-c2nc3c4ccccc4ccn3c2Cc2ccsc2)cc1	·	3.6	·	·	4.9	·	·	·
Cc1ccccc1OCCSCc1nc2ccccc2[nH]1	-11.3	16.6	-3.0	-10.4	-0.8	·	·	·
Cc1ccc(CNC(=O)/C(C#N)=C/c2ccc(C)s2)cc1	19.6	50.8*	5.4	6.8	4.7	31.7	0.2	-14.8
Cc1cccc(N2CCN(c3cccc(C)c3)C2c2cccnc2)c1	-12.5	14.0	-1.2	11.9	-9.8	·	·	·
Cc1ccc(CNC(=O)C2CCN(S(=O)(=O)c3cccnc3)CC2)cc1	11.7	52.4*	-5.8	7.0	-3.0	43.8	2.1	5.2
CCOc1ccc(-c2nc(N)ncc2-c2ccc(OC)cc2)c(O)c1	-10.9	68.6*	1.0	9.6	-1.1	35.2	0.0	-10.9
SMILES	APJ antag	EBI2 block	APJ ag	CCR6 antag	CXCR6 inh	EBI2 conf	EBI2 ag	bGal cs
COc1ccccc1N1CCN(C(=O)c2cccc(C(=O)N3CCN(c4ccccc4OC)CC3)c2)CC1	-22.3	-0.2	5.0	-2.5	13.2	·	·	·
COc1cc(/C=N/NC(=O)Nc2cccc3nsnc23)cc(OC)c1OC	·	-4.0	·	-19.0	1.3	·	·	·
Cc1sc2nc(CN3CCCC3)nc(N3CCN(S(=O)(=O)c4cccc(F)c4)CC3)c2c1C	3.8	6.2	-3.6	10.0	-5.4	·	·	·
O=C1C=C(c2cc3ccccc3s2)C[C@@H](c2ccc(F)cc2)C1	11.2	52.7*	-4.6	8.6	-1.0	44.5	-1.2	-8.3
COc1cc(S(=O)(=O)N2CCCCC2)ccc1NC(=O)c1ccccc1Cl	8.8	6.2	0.7	22.8	1.5	·	·	·
CC(=O)Nc1ccc(S(=O)(=O)N(C)c2ccccc2)cc1	5.0	-6.2	-4.9	14.6	-5.3	·	·	·
O=C1CCCC2=C1C(c1cccs1)Nc1ccc3ncccc3c12 (stereo not drawn)	9.7	21.3	-2.2	7.9	-3.6	·	·	·
COc1ccc(OC)c(NC(=O)CS(=O)(=O)Cc2ccccc2)c1	-53.4	1.9	-2.0	4.5	-7.3	·	·	·
CCOc1ccc(C(=O)N2CCC(C(=O)c3ccc4c(c3)OCCO4)CC2)cc1	-14.0	81.0*	-0.5	-1.5	-0.1	55.9*	0.6	1.5
Cc1ccc(S(=O)(=O)N2CC3C(=O)C[C@@H](c4ccccc4)N(S(=O)(=O)c4cccc(Cl)c4)C3CC2c2ccccc2)cc1 (stereo partly drawn)	·	7.7	·	·	·	·	·	·
CCOC(=O)c1c(NC(=O)C2=C(C)NC(=S)NC2c2ccc(F)cc2F)sc(C)c1C (stereo not drawn)	-5.9	85.6*	-3.0	-3.5	7.0	44.7	-0.7	6.9
COc1ccc(NC(=O)c2cc3ccccc3o2)cn1	6.4	38.0*	-2.6	3.6	-2.2	19.4	1.0	7.4
C[N+](C)(CC#Cc1ccccc1)CC(=O)c1ccccc1	9.7	-20.5	-2.0	13.3	-4.2	·	·	·
COc1ccc(N2CCN(C(=O)c3cc(=O)c4cc(Cl)ccc4o3)CC2)cc1	5.5	96.0*	-4.0	6.8	-11.8	92.7*	-0.8	-20.9
COC(=O)C1=CN(c2ccc(C(C)(C)C)cc2)C(N)=C(C#N)C1c1cccc2ccccc12 (stereo not drawn)	·	24.8	·	·	·	·	·	·
CSc1ccc(C2=CC(=O)C[C@H](c3ccc(F)cc3)C2)cc1	9.8	66.0*	-4.1	28.3	2.2	50.3*	-0.6	-6.6
O=C(Nc1ccc2ccccc2c1)C(c1ccccc1)n1c(=O)c(-c2cc3ccccc3[nH]2)nc2ccccc21 (stereo not drawn)	·	-3.4	·	·	·	·	·	·
